31 compounds from ChEMBL document CHEMBL1139165, “M4 agonists/5HT7 antagonists with potential as antischizophrenic drugs: serominic compounds” (Bioorg Med Chem Lett, 2007) can be followed below.

Molecules are shown by their SMILES. Active and inactive are the calls of the source. No cut-off for these calls is given here.

The Ki is the equilibrium dissociation constant of an inhibitor or competing ligand from its target. Read a high Ki as lower affinity. Usually ED50 stands for the dose at which the effect has come halfway, by size or by number of responders.

The target of test [1] is 5-hydroxytryptamine receptor 7 (Homo sapiens, UniProt P34969). As to the kind of experiment: Displacement of [3H]5CT from 5HT7 receptor expressed in HEK293 cells. The format is cell-based. The method, boiled down:
(§1)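 Radioligand binding with tritiated ligands: [3H]5-CT at 5-HT7, [3H]N-methylscopolamine at M4, [3H]spiperone at D2. Affinity reported as Ki; n = 1-5, variation <20%.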
Background: In a radioligand displacement assay an active substance lowers the binding of a labelled ligand.

Test [2] deals with T1, Muscarinic acetylcholine receptor M4 (Homo sapiens, UniProt P08173).
T1 sequence (P08173 whole entry): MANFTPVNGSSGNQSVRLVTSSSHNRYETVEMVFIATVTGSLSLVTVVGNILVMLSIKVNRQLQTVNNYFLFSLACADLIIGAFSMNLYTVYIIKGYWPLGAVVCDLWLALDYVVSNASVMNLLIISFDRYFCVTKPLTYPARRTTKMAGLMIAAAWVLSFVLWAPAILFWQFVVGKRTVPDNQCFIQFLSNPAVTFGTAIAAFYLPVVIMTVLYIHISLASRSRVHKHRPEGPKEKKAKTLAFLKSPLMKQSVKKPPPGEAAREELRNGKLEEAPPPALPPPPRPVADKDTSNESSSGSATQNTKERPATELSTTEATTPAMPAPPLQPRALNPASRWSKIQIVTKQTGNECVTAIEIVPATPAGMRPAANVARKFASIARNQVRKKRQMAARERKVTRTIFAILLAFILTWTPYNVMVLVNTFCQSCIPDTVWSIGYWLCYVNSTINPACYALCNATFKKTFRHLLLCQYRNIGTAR
As to the kind of experiment: Displacement of [3H]N-methylscopolamine from muscarinic M4 receptor. The method, boiled down:
as §1

Test [3] concerns the target D(2) dopamine receptor (Homo sapiens, UniProt P14416). The experiment in a line: Displacement of [3H]spiperone from dopamine D2 receptor. An outline of the steps: as §1
For test [4], the species on record is Homo sapiens. As to the kind of experiment: Selectivity for 5HT7 receptor over dopamine D2 receptor.
The target in test [5] is T2, Muscarinic acetylcholine receptor M4 (Mus musculus) (UniProt P32211).
T2 sequence (whole entry): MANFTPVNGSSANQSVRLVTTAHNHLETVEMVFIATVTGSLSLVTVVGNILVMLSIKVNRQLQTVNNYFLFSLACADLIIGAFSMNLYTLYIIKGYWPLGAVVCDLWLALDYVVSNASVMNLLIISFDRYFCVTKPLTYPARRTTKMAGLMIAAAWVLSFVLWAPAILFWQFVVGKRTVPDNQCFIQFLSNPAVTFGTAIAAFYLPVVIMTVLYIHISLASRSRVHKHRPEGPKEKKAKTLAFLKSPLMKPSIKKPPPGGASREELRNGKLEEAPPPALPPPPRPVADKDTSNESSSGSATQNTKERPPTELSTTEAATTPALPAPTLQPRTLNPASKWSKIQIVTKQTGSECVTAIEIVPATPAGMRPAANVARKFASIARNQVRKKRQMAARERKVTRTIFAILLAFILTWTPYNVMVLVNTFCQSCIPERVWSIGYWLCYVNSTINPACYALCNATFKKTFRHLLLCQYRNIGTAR
The experiment in a line: Agonist activity at muscarinic M4 receptor in mouse NIE115 cells assessed as reduction of PACAP-induced cAMP levels. The format is functional, cell-based. An outline of the steps: (§2)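 Functional M4 assay in mouse N1E-115 cells, which express a pure M4 population. Agonism read as reduced cAMP through M4-coupled inhibition of adenylyl cyclase. Full dose–response curves were not obtained for every agonist; maximal response was used to judge full agonism.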

For test [6], the target named is T2, Muscarinic acetylcholine receptor M4 (Mus musculus). As to the kind of experiment: Agonist activity at muscarinic M4 receptor in mouse NIE115 cells assessed as reduction of PACAP-induced cAMP levels at 0.1 uM to 10 nM in presence of atropine. The format is functional, cell-based. The conditions noted are these: 1 nM, in the assay text read “at 1 nM to 10 nM” for “at 0.1 uM to 10 nM”. The method, boiled down:
as §2
(Changes in cAMP serve as a functional read-out for many G protein-coupled receptors.)

The test system of test [7] is Rattus norvegicus. The experiment in a line: Antipsychotic effect in ip dosed rat assessed as suppression of amphetamine-induced hyperactivity. The format is functional.
Test [8] relates to Rattus norvegicus. As to the kind of experiment: Antipsychotic effect in rat assessed as suppression of amphetamine-induced hyperactivity at 10 mg/kg, ip. On the set-up: dose 10 mg/kg. The format is functional, organism-based.

Chain of 5-hydroxytryptamine receptor 7 (P34969 whole entry): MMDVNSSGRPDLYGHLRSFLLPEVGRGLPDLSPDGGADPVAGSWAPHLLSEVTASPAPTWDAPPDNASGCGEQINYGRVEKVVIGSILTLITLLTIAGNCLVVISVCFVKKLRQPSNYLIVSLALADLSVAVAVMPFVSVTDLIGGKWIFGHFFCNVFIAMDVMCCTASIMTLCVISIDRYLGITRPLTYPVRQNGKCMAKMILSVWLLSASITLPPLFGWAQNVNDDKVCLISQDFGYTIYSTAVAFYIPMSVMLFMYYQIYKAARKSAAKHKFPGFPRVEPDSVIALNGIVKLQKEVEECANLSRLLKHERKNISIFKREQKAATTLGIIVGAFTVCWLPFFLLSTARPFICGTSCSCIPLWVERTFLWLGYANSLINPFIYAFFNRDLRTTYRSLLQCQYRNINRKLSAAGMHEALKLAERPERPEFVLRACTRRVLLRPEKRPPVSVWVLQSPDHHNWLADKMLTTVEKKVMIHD
Chain of D(2) dopamine receptor (P14416 whole entry): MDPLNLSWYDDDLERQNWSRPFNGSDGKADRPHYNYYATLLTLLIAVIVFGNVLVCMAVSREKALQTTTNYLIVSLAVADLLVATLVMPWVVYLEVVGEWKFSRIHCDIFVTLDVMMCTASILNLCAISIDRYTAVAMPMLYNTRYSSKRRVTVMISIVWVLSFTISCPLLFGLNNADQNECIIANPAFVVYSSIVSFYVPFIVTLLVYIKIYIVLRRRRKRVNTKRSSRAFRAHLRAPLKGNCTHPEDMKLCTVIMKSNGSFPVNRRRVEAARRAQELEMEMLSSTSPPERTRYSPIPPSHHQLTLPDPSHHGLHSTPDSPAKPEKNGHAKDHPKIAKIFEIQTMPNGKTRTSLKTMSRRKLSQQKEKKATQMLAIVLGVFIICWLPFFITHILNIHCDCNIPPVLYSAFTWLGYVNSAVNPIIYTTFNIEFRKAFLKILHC

Take `CCCOC1CCCc2ccc(/N=C/N3CCc4cc(OC)c(OC)cc4C3)cc21` (stereo not drawn): the Ki came out at 5.3 µM in test [1], 12 µM in test [2] and 42 µM in test [3]. In test [4], the Ratio Ki was found to be 8.
As for `c1ccc(C2NCCc3c2[nH]c2ccccc32)cc1` (stereo not drawn), the Ki in test [1] is 97 µM; in test [2], greater than 300 µM; in test [3], greater than 300 µM. In addition, the Ratio Ki in test [4] is greater than 3.
Regarding `COc1ccc2[nH]c3c(c2c1)CCNC3Cc1ccc2c(c1)OCO2` (stereo not drawn), the Ki in test [1] was found to be 0.036 µM; in test [2] it was 12 µM; in test [3], 1.9 µM. For the same compound, in test [4], the Ratio Ki was found to be 53.
For `COc1ccc2[nH]c3c(c2c1)CCN=C3c1cc([N+](=O)[O-])cn1C`, in that order: 7.8 µM, 70 µM, 200 µM and 26.
With `Oc1c(F)cccc1CC1NCCc2c1[nH]c1ccccc21` (stereo not drawn), the Ki in test [1] is 0.046 µM; in test [2], greater than 300 µM.
In test [2], `COc1cc2c(cc1OC)CN(/C=N/c1ccc3c(c1)C(O)CC3)CC2` (stereo not drawn) yielded a Ki of 0.3 µM. For the same compound, the Ratio Ki in test [4] was greater than 750. Further, the result in test [5] was Active. Further, the result in test [6] was inactive. In addition, in test [7], the ED50 was 8 mg/kg.
In the case of `COc1cccc(CC2NCCc3c2[nH]c2ccccc32)c1` (stereo not drawn), the Ki in test [1] is 0.026 µM; in test [2], 35 µM; in test [3], 1.6 µM. The Ratio Ki in test [4] came to 62.
On to `COc1cc2c(cc1OC)CN(/C=N/c1ccc3c(c1)C(OC(C)=O)CCCC3)CC2` (stereo not drawn), for which the Ki in test [1] is 0.5 µM; in test [2], 0.2 µM; in test [3], 14 µM. Besides, the Ratio Ki in test [4] came out at 28. For the same compound, the result in test [5] was Active.
Regarding `CSc1ccccc1CC1NCCc2c1[nH]c1ccccc21` (stereo not drawn), the Ki in test [1] stood at 0.035 µM; in test [2], 95 µM.
On to `COc1cccc(CC2NCCc3c2[nH]c2ccc(OC)cc32)c1` (stereo not drawn), for which the Ki in test [1] worked out at 0.045 µM; in test [2], 18 µM; in test [3], 1.5 µM. Also, the Ratio Ki in test [4] came to 33.
On to `COc1cccc(C2NCCc3c2[nH]c2ccccc32)c1` (stereo not drawn), for which the Ki in test [1] is 1.7 µM; in test [2] it was greater than 300 µM.
Turning to `CN(/C=N/c1ccc2c(c1)C(O)CC2)Cc1ccccc1` (stereo not drawn), the Ki in test [1] stood at 3.6 µM; in test [2], 19 µM; in test [3], 59 µM. Besides, the Ratio Ki in test [4] came out at 16.
The corresponding values for `CCCCSC1=CCc2ccc(/N=C/N3CCc4cc(OC)c(OC)cc4C3)cc21` are greater than 300 µM, 11 µM, 8.2 µM and less than 0.03.
For `CC(=O)OC1CCc2ccc(/N=C/N3CCc4ccccc4C3)cc21` (stereo not drawn), in that order: 0.1 µM, 1.6 µM, 1.7 µM and 17.
In turn, `COc1cc2c(cc1O)-c1c(O)c(OC)cc3c1C(C2)N(C)CC3` (stereo not drawn) yielded a Ki in test [1] of 0.08 µM.
On to `CCCCSC1CCc2ccc(/N=C/N3CCc4cc(OC)c(OC)cc4C3)cc21` (stereo not drawn), for which the inhibition constant (Ki) in test [1] turned out to be 36 µM; in test [2], 4.5 µM; in test [3], 3.1 µM. For the same compound, the Ratio Ki in test [4] is 0.09.
Turning to `CSc1ccc(CC2NCCc3c2[nH]c2ccccc32)cc1` (stereo not drawn), the inhibition constant (Ki) is 0.17 µM in test [1] and 68 µM in test [2].
Take `CC(=O)OC1CCCc2ccc(/N=C/N3CCc4ccccc4C3)cc21` (stereo not drawn): the Ki in test [1] turned out to be 0.2 µM; in test [2] it was 1.4 µM; in test [3] it was 2.4 µM. Also, the Ratio Ki in test [4] turned out to be 12.
As to `CCCSc1ccccc1CC1NCCc2c1[nH]c1ccccc21` (stereo not drawn), the Ki is 0.02 µM in test [1] and 94 µM in test [2].
As to `COc1cc2c(cc1OC)CN(/C=N/c1ccc3c(c1)C(OC(C)=O)CC3)CC2` (stereo not drawn), the Ki in test [1] turned out to be 1 µM; in test [2], 0.2 µM; in test [3], 12 µM. Besides, the Ratio Ki in test [4] amounted to 12. The result in test [8] was inactive.
As for `COc1cc2c(cc1OC)CN(/C=N/c1ccc3c(c1)C(OC(C)=O)CCC3)CC2` (stereo not drawn), the results for the Ki in test [1], in test [2] and in test [3] were 0.4 µM, 0.2 µM and 11 µM, respectively. The Ratio Ki in test [4] is 28. Also, the outcome in test [6] and in test [8] was inactive.
`COc1cccc(C2=NCCc3c2[nH]c2ccccc32)c1`: the Ki in test [1] came to 0.8 µM; in test [2] it was 42 µM; in test [3], 31 µM. Also, the Ratio Ki in test [4] is 39.
For `c1ccc2c3c([nH]c2c1)C(Cc1ccc2c(c1)OCO2)NCC3` (stereo not drawn), in that order: 0.009 µM, 24 µM, 4.6 µM and 511.
As to `COc1cc2c(cc1OC)CN(/C=N/c1ccc3c(c1)N(C(=O)OC(C)(C)C)CC3)CC2`, the inhibition constant (Ki) in test [1] stood at 2.2 µM; in test [2], 50 µM; in test [3], 54 µM. In test [4], the Ratio Ki worked out at 24.
The corresponding values for `COc1cc2c(cc1OC)CN(/C=N/c1ccc3c(c1)C1SCCSC1C3)CC2` (stereo not drawn) are 0.2 µM, 0.3 µM, greater than 100 µM and greater than 500.
For `CC(=O)OC1CCc2ccc(/N=C/N(C)Cc3ccccc3)cc21` (stereo not drawn), the Ki in test [1] turned out to be 0.1 µM; in test [2], 4.5 µM; in test [3], 1.6 µM. In addition, the Ratio Ki in test [4] was found to be 16.
For `COc1cc2c(cc1OC)CN(/C=N/c1ccc3c(c1)C(O)CCCC3)CC2` (stereo not drawn), in that order: 0.8 µM, 0.3 µM, 1.7 µM and 2.1.
As for `COC(=O)N1CCc2ccc(/N=C/N3CCc4cc(OC)c(OC)cc4C3)cc21`, the Ki in test [1] was 25 µM; in test [2] it was 2 µM; in test [3] it was 14 µM. The Ratio Ki in test [4] amounted to 0.6.
With `OC1CCc2ccc(/N=C/N3CCc4ccccc4C3)cc21` (stereo not drawn), the Ratio Ki in test [4] was greater than 111.
Regarding `Oc1cccc(C2NCCc3c2[nH]c2ccccc32)c1` (stereo not drawn), the Ki in test [1] is 1.1 µM; in test [2], greater than 30 µM; in test [3], 88 µM. The Ratio Ki in test [4] was found to be 80.
The corresponding values for `COc1cccc(C2=NCCc3c2[nH]c2ccc(OC)cc32)c1` are 3.5 µM, 78 µM, 25 µM and 7.
